Experimental data from ChEMBL document CHEMBL1141286, “Benzochromenones from the marine crinoid Comantheria rotula inhibit hypoxia-inducible factor-1 (HIF-1) in cell-based reporter assays and differentially suppress the growth of certain tumor cell lines” (J Nat Prod, 2007).
Calls of active or inactive are those of the source. No cut-off for these calls is given here.

Key:
786-0 = experiment: Growth inhibition of human 786-0 cells; format: functional
HT-29 = experiment: Growth inhibition of human HT29 cells; format: functional
BT-549 = experiment: Growth inhibition of human BT549 cells; format: functional
DU-145 = experiment: Growth inhibition of human DU145 cells; format: functional
COLO 205 = experiment: Growth inhibition of human COLO205 cells; format: functional
UACC-257 = experiment: Growth inhibition of human UACC257 cells; format: functional
KM12 = experiment: Growth inhibition of human KM12 cells; format: functional
Hs-578T = experiment: Growth inhibition of human HS578T cells; format: functional
NCI-H226 = experiment: Growth inhibition of human NCI-H226 cells; format: functional
RXF 393 = experiment: Growth inhibition of human RXF393 cells; format: functional
HOP-62 = experiment: Growth inhibition of human HOP62 cells; format: functional
K562 = experiment: Growth inhibition of human K562 cells; format: functional
NCI-H522 = experiment: Growth inhibition of human NCI-H522 cells; format: functional
T47D [1] = experiment: Inhibition of 1,10-phenanthroline-induced VEGF protein secretion in human T47D cells at 10 uM after 16 hrs by ELISA; format: functional, cell-based
Procedure, shortened: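 T47D cells stimulated with 1,10-phenanthroline, compound at 10 μM; secreted VEGF in conditioned media by ELISA, normalized to cell-lysate protein.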

MDA-MB-231 = experiment: Growth inhibition of human MDA-MB-231 cells; format: functional
SNB-19 = experiment: Growth inhibition of human SNB19 cells; format: functional
PC-3 = experiment: Growth inhibition of human PC3 cells; format: functional
CAKI-1 = experiment: Growth inhibition of human CAKI1 cells; format: functional
SK-OV-3 = experiment: Growth inhibition of human SK-OV3 cells; format: functional
[2] = biological target: Hypoxia inducible factors; HIF-1-alpha, HIF-2-alpha (Homo sapiens, UniProt Q16665+Q99814); experiment: Inhibition of HIF1 activation in human T47D cells by TK-luciferase assay; format: cell-based
Procedure, shortened: (§1)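 HIF-1 reporter (pHRE-TK-Luc) assays in transfected PC-3 or T47D cells; HIF-1 induced by hypoxia or by the hypoxia mimetic 1,10-phenanthroline (10 μM); compounds at half-log concentrations; luciferase activity measured; IC50 from experiments in triplicate.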

HCT-15 = experiment: Growth inhibition of human HCT15 cells; format: functional
SNB-75 = experiment: Growth inhibition of human SNB75 cells; format: functional
T47D [3] = experiment: Growth inhibition of human T47D cells; format: functional
[4] = Inhibition of 1,10-phenanthroline-induced HIF1 activation in T47D cells by TK-luciferase assay; format: cell-based; conditions: Homo sapiens; procedure, shortened: as §1
Malme-3M = experiment: Growth inhibition of human MALME-3M cells; format: functional
SK-MEL-2 = experiment: Growth inhibition of human SK-MEL2 cells; format: functional
ACHN = experiment: Growth inhibition of human ACHN cells; format: functional
SK-MEL-5 = experiment: Growth inhibition of human SK-MEL5 cells; format: functional
SN12C = experiment: Growth inhibition of human SN12C cells; format: functional
[5] = Inhibition of HIF1 activation in PC3 cells by TK-luciferase assay; format: cell-based; conditions: Homo sapiens, PC-3; procedure, shortened: as §1
HCT-116 = experiment: Growth inhibition of human HCT116 cells; format: functional
NCI-H322M = experiment: Growth inhibition of human NCI-H322M cells; format: functional
HOP-92 = experiment: Growth inhibition of human HOP92 cells; format: functional
MCF7 = experiment: Growth inhibition of human MCF7 cells; format: functional
SK-MEL-28 = experiment: Growth inhibition of human SK-MEL28 cells; format: functional
EKVX = experiment: Growth inhibition of human EKVX cells; format: functional
SF-295 = experiment: Growth inhibition of human SF295 cells; format: functional
UO-31 = experiment: Growth inhibition of human UO31 cells; format: functional
[6] = read-out: Log LC50 (the source's name) (converted)

CCCc1cc(=O)c2c(O)c3c(OC)cc(O)cc3cc2o1
GI50 (786-0): 25.1 µM
LC50 (786-0): > 100 µM
TGI (786-0; read-out: Log TGI (converted)): > 100 µM
GI50 (HT-29): 18.6 µM
CC50 (HT-29; [6]): 72.4 µM
TGI (HT-29; read-out: Log TGI (converted)): 37.2 µM
GI50 (BT-549): 18.2 µM
LC50 (BT-549): 95.5 µM
TGI (BT-549; read-out: Log TGI (converted)): 41.7 µM
GI50 (DU-145): 18.2 µM
CC50 (DU-145; [6]): > 100 µM
TGI (DU-145; read-out: Log TGI (converted)): 45.7 µM
GI50 (COLO 205): 25.1 µM
CC50 (COLO 205; [6]): > 100 µM
TGI (COLO 205; read-out: Log TGI (converted)): 50.1 µM
GI50 (UACC-257): 27.5 µM
LC50 (UACC-257): > 100 µM
TGI (UACC-257; read-out: Log TGI (converted)): 56.2 µM
GI50 (KM12): 17.4 µM
CC50 (KM12; [6]): 93.3 µM
TGI (KM12; read-out: Log TGI (converted)): 39.8 µM
GI50 (Hs-578T): 25.1 µM
LC50 (Hs-578T): > 100 µM
TGI (Hs-578T; read-out: Log TGI (converted)): 67.6 µM
GI50 (NCI-H226): 17.8 µM
CC50 (NCI-H226; [6]): > 100 µM
TGI (NCI-H226; read-out: Log TGI (converted)): 45.7 µM
GI50 (RXF 393): 18.2 µM
LC50 (RXF 393): > 100 µM
TGI (RXF 393; read-out: Log TGI (converted)): 47.9 µM
GI50 (HOP-62): 22.9 µM
CC50 (HOP-62; [6]): > 100 µM
TGI (HOP-62; read-out: Log TGI (converted)): 56.2 µM
GI50 (K562): 18.2 µM
CC50 (K562; [6]): > 100 µM
TGI (K562; read-out: Log TGI (converted)): 56.2 µM
GI50 (NCI-H522): > 100 µM
CC50 (NCI-H522; [6]): 41.7 µM
TGI (NCI-H522; read-out: Log TGI (converted)): 15.1 µM
Activity (T47D [1]): inactive
GI50 (MDA-MB-231): 15.5 µM
LC50 (MDA-MB-231): > 100 µM
TGI (MDA-MB-231; read-out: Log TGI (converted)): 45.7 µM
GI50 (SNB-19): 32.4 µM
LC50 (SNB-19): 100 µM
TGI (SNB-19; read-out: Log TGI (converted)): 100 µM
GI50 (PC-3): 20.4 µM
LC50 (PC-3): > 100 µM
TGI (PC-3; read-out: Log TGI (converted)): 67.6 µM
GI50 (CAKI-1): 30.2 µM
LC50 (CAKI-1): > 100 µM
TGI (CAKI-1; read-out: Log TGI (converted)): > 100 µM
GI50 (SK-OV-3): 32.4 µM
LC50 (SK-OV-3): > 100 µM
TGI (SK-OV-3; read-out: Log TGI (converted)): 85.1 µM
IC50 [2]: 1.7 µM
GI50 (HCT-15): 15.1 µM
CC50 (HCT-15; [6]): > 100 µM
TGI (HCT-15; read-out: Log TGI (converted)): 40.7 µM
GI50 (SNB-75): 30.9 µM
LC50 (SNB-75): > 100 µM
TGI (SNB-75; read-out: Log TGI (converted)): 74.1 µM
GI50 (T47D [3]): 20.9 µM
LC50 (T47D [3]): > 100 µM
TGI (T47D [3]; read-out: Log TGI (converted)): 93.3 µM
IC50 [4]: 0.6 µM
GI50 (Malme-3M): 25.1 µM
CC50 (Malme-3M; [6]): 100 µM
TGI (Malme-3M; read-out: Log TGI (converted)): 64.6 µM
GI50 (SK-MEL-2): 18.6 µM
LC50 (SK-MEL-2): 91.2 µM
TGI (SK-MEL-2; read-out: Log TGI (converted)): 40.7 µM
GI50 (ACHN): 22.4 µM
CC50 (ACHN; [6]): > 100 µM
TGI (ACHN; read-out: Log TGI (converted)): 64.6 µM
GI50 (SK-MEL-5): 14.8 µM
LC50 (SK-MEL-5): 52.5 µM
TGI (SK-MEL-5; read-out: Log TGI (converted)): 27.5 µM
GI50 (SN12C): 19.1 µM
LC50 (SN12C): > 100 µM
TGI (SN12C; read-out: Log TGI (converted)): 50.1 µM
IC50 [5]: 1 µM
GI50 (HCT-116): 18.6 µM
CC50 (HCT-116; [6]): 75.9 µM
TGI (HCT-116; read-out: Log TGI (converted)): 37.2 µM
GI50 (NCI-H322M): 26.3 µM
CC50 (NCI-H322M; [6]): > 100 µM
TGI (NCI-H322M; read-out: Log TGI (converted)): > 100 µM
GI50 (HOP-92): 17.4 µM
CC50 (HOP-92; [6]): > 100 µM
TGI (HOP-92; read-out: Log TGI (converted)): 46.8 µM
GI50 (MCF7): 25.1 µM
LC50 (MCF7): > 100 µM
TGI (MCF7; read-out: Log TGI (converted)): 60.3 µM
GI50 (SK-MEL-28): 20 µM
CC50 (SK-MEL-28; [6]): 87.1 µM
TGI (SK-MEL-28; read-out: Log TGI (converted)): 41.7 µM
GI50 (EKVX): 28.8 µM
CC50 (EKVX; [6]): > 100 µM
TGI (EKVX; read-out: Log TGI (converted)): 97.7 µM
GI50 (SF-295): 24.5 µM
LC50 (SF-295): > 100 µM
TGI (SF-295; read-out: Log TGI (converted)): 77.6 µM
GI50 (UO-31): 16.2 µM
LC50 (UO-31): > 100 µM
TGI (UO-31; read-out: Log TGI (converted)): 42.7 µM
